{"source": "paper PMC5919120", "about": "(Journal of immunology (Baltimore, Md. : 1950), 2018)", "system": "HCMEC/D3 cells", "assay": "Cellular binding assay by flow cytometry", "type": "cell-based, human", "settings": "p<0.001, n=3", "how_it_was_run": "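HCMEC/D3 cells grown at 37°C in 5% CO2 to 70% confluence, detached, and pre-treated with heparanase I (10 U/ml) and III (2 U/ml) for 1.5 h at 37°C. Cells were then incubated 1 h on ice in 1% BSA/PBS with Atto 425-labelled CXCL8 or FITC-labelled peptide (5 µg/ml). Cells were washed twice (500 x g, 5 min) and signal read by flow cytometry; mean ± SE, n=3.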", "data": [{"substance": "CXCL8: recombinant human CXCL8, labelled with Atto 425 for binding assays", "values": [{"measurement": "binding to HCMEC/D3 cells pre-treated with heparanase I&III", "result": "significantly reduced"}]}]}
